According to ChEMBL document CHEMBL1125259, “Lipophilic glycosyl phosphotriester derivatives of AZT: synthesis, NMR transmembrane transport study, and antiviral activity” (1991):

Columns and labels:
[1] = target: Human immunodeficiency virus type 1 reverse transcriptase (Human immunodeficiency virus 1) (UniProt Q72547); test: Percent inhibition measured as the production of HIV reverse transcriptase (RT) in culture supernatant of monocytic U937 on at 14 days at a concentration 5 uM; format: functional
Outline: (§1)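 U937 cells in RPMI 1640 with 5% heat-inactivated FCS, penicillin, streptomycin and polybrene (2 μg/mL), 37 °C, 5% CO2. Infected with HIV-1 LAV-Bru; compounds diluted in PBS. 50 μL supernatant aliquots were assayed for RT: 1 h, 37 °C, pH 7.8, Mg2+, poly(rA)-oligo(dT), [3H]dTTP, TCA-pyrophosphate stop, filter counting. % inhibition = 100 − 100 × (treated cpm / virus-control cpm).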

[2] = target: Human immunodeficiency virus type 1 reverse transcriptase (Human immunodeficiency virus 1) (UniProt Q72547); test: Compound ability to inhibit the production of HIV reverse transcriptase (RT) in culture supernatant of CEM-CL13 on at 15 days at a concentration 5 uM; format: functional
Outline: (§2)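 CEM-C113 cells in RPMI 1640 with 5% heat-inactivated FCS and polybrene (2 µg/mL) were plated at 1×10^5 cells/mL with compound in PBS, in triplicate, and infected with HIV-1 LAV-Bru. From day 7, every 3–4 days, fresh medium with or without drug was added and 50 µL supernatant was taken for RT microassay. The RT microassay used poly(rA)-oligo(dT) and (methyl-³H)dTTP for 1 h at 37 °C, with TCA precipitation, read as cpm/50 µL.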

[3] = system: CCRF-CEM; test: Concentration that reduced by 50% the HIV induced CPE (cytopathic effect) on day 22.; format: functional; conditions: Homo sapiens, 528 h, read-out: ED50 (the source's name)
Outline: (§3)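 CEM-C113 cells (1×10^5 cells/mL) were infected with HIV-1 LAV-Bru or mock-infected, with compound dilutions in triplicate, for at least 7 days. Medium with or without drug was renewed every 3–4 days for longer runs. MTT absorbance was read at 540 nm. CD50 = 50% reduction of mock-infected absorbance; ED50 = dose giving 50% protection from CPE. Values are averages of at least two experiments.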

[4] = system: CCRF-CEM; test: Concentration required to reduce the viability of uninfected cells (CEM-CL13) by 50% on day 22.; format: functional; conditions: Homo sapiens, 528 h, read-out: CD50 (the source's name); outline: as §3
[5] = target: Human immunodeficiency virus type 1 reverse transcriptase (Human immunodeficiency virus 1) (UniProt Q72547); test: Percent inhibition measured as the production of HIV reverse transcriptase (RT) in culture supernatant of monocytic U937 on at 7 days at a concentration 5 uM; format: functional; outline: as §1
[6] = target: Human immunodeficiency virus type 1 reverse transcriptase (Human immunodeficiency virus 1) (UniProt Q72547); test: Compounds were evaluated for anti-RT activity at 9 days of culture; format: functional
Outline: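 HIV-1 (12 500 CCID50) was preincubated with compound at 25 µM final for 60 min at 37 °C, pelleted by ultracentrifugation and resuspended. RT was measured at once with poly(rA)-oligo(dT) and ³H-dTTP (1 h, 37 °C, cpm). Treated virus was then put on CEM-C113 cells for 60 min and replaced with compound-free medium. Supernatant RT was read at days 7 and 9.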

[7] = target: Human immunodeficiency virus type 1 reverse transcriptase (Human immunodeficiency virus 1) (UniProt Q72547); conditions: at 25 µM
[8] = system: CCRF-CEM; test: Concentration that reduced by 50% the HIV induced CPE (cytopathic effect) on day 19.; format: functional; conditions: Homo sapiens, 456 h, read-out: ED50 (the source's name); outline: as §3
[9] = target: Human immunodeficiency virus type 1 reverse transcriptase (Human immunodeficiency virus 1) (UniProt Q72547); test: Compound ability to inhibit the production of HIV reverse transcriptase (RT) in culture supernatant of CEM-CL13 on at 7 days at a concentration 5 uM; format: functional; outline: as §2
[10] = target: Human immunodeficiency virus type 1 reverse transcriptase (Human immunodeficiency virus 1) (UniProt Q72547); test: Compound ability to inhibit the production of HIV reverse transcriptase (RT) in culture supernatant of CEM-CL13 on at 26 days at a concentration 5 uM; format: functional; outline: as §2
[11] = system: CCRF-CEM; test: Concentration required to reduce the viability of uninfected cells (CEM-CL13) by 50% on day 11.; format: functional; conditions: Homo sapiens, 264 h, read-out: CD50 (the source's name); outline: as §3
[12] = target: Human immunodeficiency virus type 1 reverse transcriptase (Human immunodeficiency virus 1) (UniProt Q72547); test: Compound ability to inhibit the production of HIV reverse transcriptase (RT) in culture supernatant of CEM-CL13 on at 7 days at a concentration 0.2 uM; format: functional; outline: as §2
[13] = target: Human immunodeficiency virus type 1 reverse transcriptase (Human immunodeficiency virus 1) (UniProt Q72547); test: Compound ability to inhibit the production of HIV reverse transcriptase (RT) in preinfected PBL (peripheral blood lymphocytes) at 21 days at a concentration 1 uM; format: functional
Outline: (§4)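 PBL were infected with HIV-1 for 1 h at 37 °C, washed twice, and resuspended in complete medium with 10% interleukin-2 and anti-human α-interferon (1000 units/mL). Cells were plated at 1×10^6 cells/well with or without compound. At each time point, 50 µL supernatant was taken for RT assay ([³H]dTTP incorporation, cpm).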

[14] = target: Human immunodeficiency virus type 1 reverse transcriptase (Human immunodeficiency virus 1) (UniProt Q72547); test: Compound ability to inhibit the production of HIV reverse transcriptase (RT) in culture supernatant of monocytic U937 on at 14 days at a concentration 5 uM; format: functional
Outline: (§5)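 HIV-1-infected monocytic U937 cultures were kept up to 14 days with compound. Supernatant RT activity was measured as for CEM-C113, as [³H] cpm/50 µL. % inhibition = 100 − 100 × (cpm of treated samples / cpm of control virus).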

[15] = target: Human immunodeficiency virus type 1 reverse transcriptase (Human immunodeficiency virus 1) (UniProt Q72547); test: Compound ability to inhibit the production of HIV reverse transcriptase (RT) in culture supernatant of monocytic U937 on at 11 days at a concentration 5 uM; format: functional; outline: as §5
[16] = target: Human immunodeficiency virus type 1 reverse transcriptase (Human immunodeficiency virus 1) (UniProt Q72547); test: Compound ability to inhibit the production of HIV reverse transcriptase (RT) in culture supernatant of CEM-CL13 on at 22 days at a concentration 0.2 uM; format: functional; outline: as §2
[17] = target: Human immunodeficiency virus type 1 reverse transcriptase (Human immunodeficiency virus 1) (UniProt Q72547); test: Compound ability to inhibit the production of HIV reverse transcriptase (RT) in preinfected PBL (peripheral blood lymphocytes) at 14 days at a concentration 5 uM; format: functional; outline: as §4
[18] = target: Human immunodeficiency virus type 1 reverse transcriptase (Human immunodeficiency virus 1) (UniProt Q72547); test: Percent inhibition measured as the production of HIV reverse transcriptase (RT) in culture supernatant of monocytic U937 on at 14 days at a concentration 1 uM; format: functional; outline: as §1
[19] = target: Human immunodeficiency virus type 1 reverse transcriptase (Human immunodeficiency virus 1) (UniProt Q72547); test: Compounds were evaluated for anti-RT activity by MTT dose and %protection was reported at 7 days of culture; format: functional
Outline: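 HIV-1 was preincubated with compound at 25 µM for 60 min at 37 °C, pelleted, and added to CEM-C113 cells (1×10^5 cells/mL) for 60 min at 37 °C. Medium was then replaced without compound. At days 7 and 9, viability was read by MTT assay on 100 µL of cell suspension.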

[20] = target: Human immunodeficiency virus type 1 reverse transcriptase (Human immunodeficiency virus 1) (UniProt Q72547); test: Compound ability to inhibit the production of HIV reverse transcriptase (RT) in culture supernatant of monocytic U937 on at 7 days at a concentration 0.2 uM; format: functional
Outline: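 HIV-1 LAV-Bru-infected U937 cultures run in complete RPMI 1640 (5% FCS, polybrene 2 µg/mL) at 37 °C with compound in triplicate. Culture supernatant (50 µL) sampled from day 7 for RT microassay: poly(rA)-oligo(dT), (methyl-3H)dTTP, Mg2+, pH 7.8, 1 h at 37 °C, TCA precipitation onto filters. Read as cpm/50 µL; % inhibition = 100 − 100 × treated/virus-control cpm.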

[21] = target: Human immunodeficiency virus type 1 reverse transcriptase (Human immunodeficiency virus 1) (UniProt Q72547); test: Compound ability to inhibit the production of HIV reverse transcriptase (RT) in culture supernatant of CEM-CL13 on at 7 days at a concentration 1 uM; format: functional; outline: as §2
[22] = target: Human immunodeficiency virus type 1 reverse transcriptase (Human immunodeficiency virus 1) (UniProt Q72547); test: Compound ability to inhibit the production of HIV reverse transcriptase (RT) in culture supernatant of CEM-CL13 on at 22 days at a concentration 1 uM; format: functional; outline: as §2

Row | SMILES | inhibition [1] [%] | Activity (c.p.m. 50ul-1) [2] | EC50 [3] [µM] | CC50 [4] [µM] | inhibition [5] [%] | Activity (c.p.m. 50ul-1) [6] | inhibition [7] [%] | EC50 [8] [µM] | Activity (c.p.m. 50ul-1) [9] | Activity (c.p.m. 50ul-1) [10] | CC50 [11] [µM] | Activity (c.p.m. 50ul-1) [12] | Activity (c.p.m. 50ul-1) [13] | Activity (c.p.m. 50ul-1) [14] | Activity (c.p.m. 50ul-1) [15] | Activity (c.p.m. 50ul-1) [16] | Activity (c.p.m. 50ul-1) [17] | inhibition [18] [%] | Protection [19] [%] | other results
1 | Cc1cn([C@H]2C[C@H](N=[N+]=[N-])[C@@H](COP(=O)(O)OC[C@H]3OC(O)[C@H](O)[C@@H](O)[C@@H]3O)O2)c(=O)[nH]c1=O (some centres undefined) | 0 | 400 | 0.9 | 35 | 43 | 28000 | 73 | 0.7 | 1100 | 6000 | 35 | 1600 | 16100 | 31400 | 211000 | 2200 | 732 | 9 | – | –
2 | Cc1cn([C@H]2C[C@H](N=[N+]=[N-])[C@@H](COP(=O)(O)OCCO[C@H]3O[C@H](CO)[C@@H](O)[C@H](O)[C@@H]3O)O2)c(=O)[nH]c1=O | 0 | 852 | 0.6 | 28 | 20 | 39000 | 77 | 0.14 | 1670 | 42000 | 28 | 4400 | 21300 | 23000 | 192000 | 27000 | 471 | 0 | 20 | –
3 | Cc1cn([C@H]2C[C@H](N=[N+]=[N-])[C@@H](CO)O2)c(=O)[nH]c1=O [ZIDOVUDINE] | 0 | 500 | 0.45 | 22 | 86 | 7500 | 96 | 0.18 | 900 | 1300 | 23 | 1500 | 44400 | 33000 | 118000 | 6400 | 302 | 0 | 100 | Activity (c.p.m. 50ul-1) [20]: 23000; Activity (c.p.m. 50ul-1) [21]: 100; Activity (c.p.m. 50ul-1) [22]: 1700
